Reference: publication PMC12936682 (Journal of Pharmaceutical Analysis, 2025)
Where two headings read alike, the source gives them in different places.

What was measured:
Notum [1] = molecular target: T1, Notum (Homo sapiens, UniProt Q6P988); test: Notum inhibition assay; assay type: biochemical; settings: for time-dependence of Notum inhibition: pre-incubation 3 and 33 min; for inhibition manner against Notum: inhibition kinetic analyses, Lineweaver-Burk plots
T1 sequence (Q6P988 20-496): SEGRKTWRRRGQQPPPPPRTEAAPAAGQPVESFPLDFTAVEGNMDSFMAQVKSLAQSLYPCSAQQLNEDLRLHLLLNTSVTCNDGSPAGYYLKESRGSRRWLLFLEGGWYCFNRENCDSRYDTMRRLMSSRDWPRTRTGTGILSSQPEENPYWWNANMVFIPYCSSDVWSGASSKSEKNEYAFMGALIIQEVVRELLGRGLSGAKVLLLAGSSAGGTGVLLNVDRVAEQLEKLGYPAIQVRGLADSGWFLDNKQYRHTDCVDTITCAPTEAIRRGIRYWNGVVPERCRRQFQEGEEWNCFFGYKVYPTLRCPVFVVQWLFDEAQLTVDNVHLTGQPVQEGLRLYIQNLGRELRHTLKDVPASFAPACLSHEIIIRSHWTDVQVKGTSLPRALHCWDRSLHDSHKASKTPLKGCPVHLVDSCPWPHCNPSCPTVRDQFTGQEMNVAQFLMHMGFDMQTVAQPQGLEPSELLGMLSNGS
In short: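 Notum expressed and purified per an earlier protocol. The 200 μL mix held 10 μM OPTS, 0.1 M Tris-HCl pH 7.4 and inhibitor, preincubated at 37 °C for 3 min. For time-dependence, parallel preincubations of 3 and 33 min ran before OPTS addition. Product fluorescence was read at ex 403/em 510 nm after subtracting no-enzyme blanks. IC50 came from nonlinear regression.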

MC3T3-E1 cells [2] = test: Osteoblast differentiation: ALP level, ALP staining and alizarin red S staining; assay type: cell-based; settings: for level of ALP: MC3T3-E1 osteoblasts, induced differentiation 5 days, Fig. S6
In short: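 MC3T3-E1 cells were grown in DMEM with 10% FBS and 1% penicillin-streptomycin at 37 °C, 5% CO2. Cells were seeded at 2 × 10³ cells/well for 24 h, then moved to induction medium (10 mM β-glycerophosphate, ascorbic acid) with Dex and test compound added together. ALP staining (BCIP/NBT) followed 7 days and 4% paraformaldehyde fixation (RT, 15 min). ARS staining followed 21 days. Both were viewed by microscope.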

MC3T3-E1 cells [3] = test: CCK-8 cell viability assay; assay type: cell-based; settings: CCK-8, Fig. S5
Notum [4] = molecular target: T1, Notum; settings: cited from earlier work
[5] = system: Dex-induced osteoporosis mice; test: In vivo anti-osteoporosis effects in Dex-induced osteoporosis mice; set-up: species or system C57BL/6J mice; settings: for cortical and cancellous bones (micro-CT, H&E): rhein 40 and 80 mg/kg i.g. 5 weeks, PTH i.p., vs Dex
[6] = cited from earlier work
healthy mice = test: Safety assessment of rhein in mice; assay type: in vivo, C57BL/6J mice; settings: 200 mg/kg orally once daily for 14 days, vs control
In short: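 One group received 0.5% CMC-Na vehicle. The other received test compound at 200 mg/kg orally once daily for 14 days. At the end, serum plus heart, liver, spleen, lung and kidney were collected. Data are mean ± standard deviation, compared by Student's t-test (P < 0.05).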

[7] = cited from earlier work; remark: listed apart in the source
MC3T3-E1 cells [8] = test: RNA sequencing of Dex-challenged osteoblasts; assay type: cell-based
In short: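 Dex-treated MC3T3-E1 cells then received test compound and were cultured for 7 days. Total RNA was extracted from control (DMSO), Dex and Dex plus test compound groups for sequencing.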

[9] = treatment 7 days, Dex-challenged MC3T3-E1

| IC50 (Notum [1]) [nM] | time-dependence of Notum inhibition (Notum [1]) | Molecule | level of ALP (MC3T3-E1 cells [2]) | growth rates of MC3T3-E1 cells (MC3T3-E1 cells [3]) | Ki (Notum [1]) [nM] | inhibition manner against Notum (Notum [1]) | cortical and cancellous bones (micro-CT, H&E) [5] | also measured |
| --- | --- | --- | --- | --- | --- | --- | --- | --- |
| 946 ± 55.1 | not time-dependent | Cc1cc(O)c2c(c1)C(=O)c1cccc(O)c1C2=O [Chrysophanol] |  |  |  |  |  |  |
| 286 ± 23.5 | not time-dependent | Cc1cc(O)c2c(c1)C(=O)c1cc(O)cc(O)c1C2=O [Emodin] | significantly up-regulated | not enhanced | 276 | competitive |  | pro-differentiation effects on MC3T3-E1 cells (MC3T3-E1 cells [2]; relative high dose 5 μM): slight pro-differentiation effects |
|  |  | C=C1C(=O)O[C@@H]2C[C@@]3(C)CCCC(=C)[C@@H]3C[C@H]12 [Isoalantolactone] |  |  |  |  |  | IC50 (Notum [4]; previously reported natural Notum inhibitor ref 41): 60.6 nM |
|  |  | Cn1c(=O)c2c(ncn2C)n(C)c1=O [caffeine] |  |  |  |  |  | IC50 (Notum [4]; previously reported natural Notum inhibitor ref 46): 200000 nM |
|  |  | parathyroid hormone 1–34 [PTH, reference compound] |  |  |  |  | thickened significantly |  |

| Molecule | IC50 (Notum [1]) [nM] | time-dependence of Notum inhibition (Notum [1]) | level of ALP (MC3T3-E1 cells [2]) | growth rates of MC3T3-E1 cells (MC3T3-E1 cells [3]) | Ki (Notum [1]) [nM] | inhibition manner against Notum (Notum [1]) | cortical and cancellous bones (micro-CT, H&E) [5] | also measured |
| --- | --- | --- | --- | --- | --- | --- | --- | --- |
| O=C(O)c1cc(O)c2c(c1)C(=O)c1cccc(O)c1C2=O [Rhein] | 9.98 ± 0.84 | not time-dependent | significantly up-regulated | not enhanced | 13.6 | competitive | thickened significantly | Notum expression levels in cortical bone (immunofluorescence) ([5]; Dex-challenged mice treated with rhein): significantly suppressed; BV/TV and BMD at the distal femur ([5]; rhein group, micro-CT): did not increase significantly; BMD increase at the mid femur ([5]; rhein group, micro-CT, compared with distal femur): more prominent; metabolic stability [6]: poor; body weight at the outset and at the end of animal tests (healthy mice): no noticeable discrepancy; serum safety indicators (ALB, ALP, ALT, AST, CK, CREA, GLU, TC, TG, TP, BUN) (healthy mice): no significant difference; oral bioavailability [7]: very lower; reduced ALP staining intensity and decreased matrix mineralisation level (MC3T3-E1 cells [2]; 0.5 μM, Dex-challenged MC3T3-E1 cells): totally restored; ALP staining intensity and matrix mineralisation level of osteoblasts (MC3T3-E1 cells [2]; dose-dependent, ALP day 7, ARS day 21, Dex-treated MC3T3-E1): significantly increased; pro-differentiation effects on MC3T3-E1 cells (MC3T3-E1 cells [2]; low dose 0.5 μM): more significant pro-differentiation effects; expression of Wnt signaling-related genes (WNT6, GSK3β) and osteogenic differentiation-related genes (RUNX2, BMP4) (MC3T3-E1 cells [8]; Dex-challenged MC3T3-E1, RNA sequencing): significantly restored; genes downregulated in comparison to the Dex-challenged group (MC3T3-E1 cells [8]; [9]): 78; genes upregulated in comparison to the Dex-challenged group (MC3T3-E1 cells [8]; [9]): 67 |
